From ChEMBL document CHEMBL2203249, “Optimization of a small tropomyosin-related kinase B (TrkB) agonist 7,8-dihydroxyflavone active in mouse models of depression” (J Med Chem, 2012)
Active and inactive are the calls of the source. The rule behind the calls is not given here.

What was measured:
[1] = Drug recovery in human plasma at 5 uM; assay type: ADME, cell-free; conditions: read-out: Drug uptake
Outline: (§1)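 Human plasma protein binding was tested at 5 μM, reporting fraction unbound, fraction bound and recovery. The assay was run by a contract lab.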

Mus musculus [2] = assay: Antidepressant activity in C57BL/J6 mouse assessed as reduction of immobility at 2.5 mg/kg, po administered qd for 21 days by tail suspension test; assay type: functional, organism-based; set-up: dose 2.5 mg/kg
Outline: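 Male C57BL/6J mice were gavaged once daily for 21 days with 2.5 mg/kg or saline vehicle, then tested for immobility during tail suspension. n=8, Student's t-test.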

Mus musculus [3] = assay: Antidepressant activity in C57BL/J6 mouse assessed as reduction of immobility at 2.5 mg/kg, po administered qd for 21 days recorded in last 4 mins by forced swim test; assay type: functional
Outline: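 Male C57BL/6J mice, 2–3 months old, were gavaged daily for 21 days with drug (5 or 2.5 mg/kg) or saline and adapted to the test room for 2 days. With no preswim, each mouse was placed for 6 min in a 16-cm cylinder of 24 °C water, 14 cm deep. Immobility in the last 4 min was scored blind and compared by unpaired t-test (n=6 or 8).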

[4] = Metabolic stability in human liver microsomes assessed as remaining parent compound at 1 uM after 1 hr in the absence of […]; assay type: ADME, Microsome; conditions: read-out: Stability
Outline: (§2)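 Human liver microsomes were incubated with test compound at 1 μM for 1 h. Percent parent remaining was measured with cofactor and in a cofactor-free control. The work was done by a contract lab.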

[5] = Metabolic stability in human liver microsomes assessed as remaining parent compound at 1 uM after 1 hr in the presence of […]; assay type: ADME, Microsome; conditions: read-out: Stability; outline: as §2
CYP3A4 [6] = biological target: T1, CYP3A4 (Homo sapiens, UniProt P08684); assay: Inhibition of CYP3A4 at 30 uM using modazolam substrate; assay type: ADME; conditions: probe midazolam (printed: modazolam)
CYP2C19 [7] = biological target: T2, CYP2C19 (Homo sapiens, UniProt P33261); assay: Inhibition of CYP2C19 at 3 uM; assay type: ADME
Outline: (§3)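 CYP inhibition was tested at 3 and 30 μM and reported as percent inhibition. The assay was run by a contract lab.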

[8] = biological target: BDNF/NT-3 growth factors receptor (Rattus norvegicus) (UniProt Q63604); assay: Agonist activity at TrkB receptor in rat primary neurons assessed as Akt phosphorylation at 500 nM after 15 mins by immunoblotting analysis; assay type: functional
Outline: (§4)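 Primary cortical cultures from E17 rat embryos were exposed to 500 nM for 15 min. Lysates were immunoblotted for p-TrkB and p-Akt (20 μg per lane). Two replicate experiments.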

CYP2C19 [9] = biological target: T2, CYP2C19; assay: Inhibition of CYP2C19 at 30 uM; assay type: ADME; outline: as §3
Mus musculus [10] = assay: Agonist activity at TrkB receptor in C57BL/J6 mouse brain assessed as TrkB phosphorylation at tyrosine 816 in hippocampus at 2.5 mg/kg, po administered qd for 21 days by immunoblotting analysis
Liver microsomes = assay: Metabolic stability in human liver microsomes assessed as formation of reactive metabolites at 1 uM after 1 hr; assay type: ADME, Microsome
Mus musculus [11] = assay: Agonist activity at TrkB receptor in C57BL/J6 mouse brain assessed as TrkB phosphorylation at tyrosine 816 in hippocampus at 2.5 mg/kg, po […] by Western blotting analysis; assay type: functional, organism-based; set-up: dose 2.5 mg/kg
Outline: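 Male C57BL/6J mice were gavaged with 2.5 mg/kg/day for 21 days, with saline vehicle controls. Hippocampus was collected after the behavioural tests, and BrdU at 100 mg/kg i.p. was given 2 h before sacrifice. Lysates were immunoblotted for p-TrkB, total TrkB and p-Akt, and the p-TrkB/TrkB ratio was determined. Two replicate experiments, Student's t-test.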

Mus musculus [12] = assay: Agonist activity at TrkB receptor in C57BL/J6 mouse brain assessed as Akt phosphorylation at serine 473 in hippocampus at 2.5 mg/kg, po after 2 hrs by immunoblotting analysis; assay type: functional, organism-based; set-up: dose 2.5 mg/kg
CYP3A4 [13] = biological target: T1, CYP3A4; assay: Inhibition of CYP3A4 at 3 uM using testosterone substrate; assay type: ADME; conditions: probe testosterone
CYP2D6 = CYP2D6 (Homo sapiens, UniProt P10635); assay: Inhibition of CYP2D6 at 30 uM; assay type: ADME
HepG2 [14] = assay: Genotoxicity in human HepG2 cells assessed as induction of DNA lesion at 100 uM after 24 hrs by comet assay; assay type: toxicity, cell-based; conditions: hepg2, 24 h
Outline: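 HepG2 cells were exposed to 100 μM for 24 h, with etoposide as positive control. Cells were embedded in agarose, lysed 2 h at 4°C at pH 10, unwound 40 min in alkali at pH >13 and electrophoresed at 25 V for 30 min at 4°C. After ethidium bromide staining, comet-tail nuclei were counted in >100 cells per field. Three independent experiments, one-way ANOVA.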

HepG2 [15] = assay: Cytotoxicity against human HepG2 cells assessed as cell death upto 100 uM after 24 hrs by LDH assay; assay type: cell-based; conditions: hepg2, 24 h
Outline: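 HepG2 cells were exposed to a range of concentrations up to 100 μM for 24 h, and cytotoxicity was measured by LDH release. n=3.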

CYP2C9 = CYP2C9 (Homo sapiens, UniProt P11712); assay: Inhibition of CYP2C9 at 30 uM; assay type: ADME; outline: as §3
HepG2 [16] = assay: Genotoxicity in human HepG2 cells assessed as micronuclei formation at 50 uM after 24 hrs by DAPI staining; assay type: toxicity, cell-based; conditions: hepg2, 24 h
Outline: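 HepG2 cells were exposed to 50 μM for 24 h, with benzo(a)pyrene as positive control. Cells were swollen in hypotonic KCl/NaCl for 10 min at 37°C, fixed in methanol/acetic acid 3:1 and stained with DAPI at 2 μg/ml. Three independent experiments, one-way ANOVA.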

CYP3A4 [17] = biological target: T1, CYP3A4; assay: Inhibition of CYP3A4 at 30 uM using testosterone substrate; assay type: ADME; conditions: probe testosterone
Mus musculus [18] = assay: Agonist activity at TrkB receptor in C57BL/J6 mouse brain assessed as TrkB phosphorylation at tyrosine 816 in hippocampus at 2.5 mg/kg, po after 2 hrs by immunoblotting analysis; assay type: functional, organism-based; set-up: dose 2.5 mg/kg
Plasma = assay: Fraction unbound in human plasma at 5 uM; assay type: ADME, cell-free; outline: as §1
Mus musculus [19] = assay: Agonist activity at TrkB receptor in C57BL/J6 mouse brain assessed as TrkB phosphorylation at tyrosine 816 in dentate gyrus at 2.5 mg/kg, po administered qd for 21 days by immunohistochemical staining; assay type: functional, organism-based; set-up: dose 2.5 mg/kg
Outline: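 Mice were gavaged with 2.5 mg/kg/day for 21 days and perfused with 4% paraformaldehyde. Paraffin sections of 6 μm had antigen retrieval by boiling in 10 mM citrate, pH 6.0. Sections were stained with anti-p-TrkB 816 at 1:300 and anti-TrkB at 1:50, with fluorescent secondaries and DAPI, and dentate gyrus was examined.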

CYP3A4 [20] = biological target: T1, CYP3A4; assay: Inhibition of CYP3A4 at 3 uM using modazolam substrate; assay type: ADME; conditions: probe midazolam (printed: modazolam)
[21] = biological target: BDNF/NT-3 growth factors receptor (Rattus norvegicus) (UniProt Q63604); assay: Agonist activity at TrkB receptor in rat primary neurons assessed as TrkB phosphorylation at tyrosine 816 at 500 nM after 15 mins by immunoblotting analysis; assay type: functional; outline: as §4
Mus musculus [22] = assay: Agonist activity at TrkB receptor in C57BL/J6 mouse brain assessed as TrkB phosphorylation at tyrosine 816 in hippocampus at 1 mg/kg, po after 2 hrs by immunoblotting analysis; assay type: functional, organism-based; set-up: dose 1 mg/kg
Outline: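 Hippocampus from male C57BL/6J mice was taken 2 h after a single 1 mg/kg oral dose. Brain was homogenised and ultracentrifuged, and 40 μg supernatant was immunoblotted for p-TrkB, p-Akt and p-MAPK.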

Mus musculus [23] = organism: Mus musculus; assay: Agonist activity at TrkB receptor in C57BL/J6 mouse brain assessed as TrkB phosphorylation at tyrosine 706 in hippocampus at […] by immunoblotting analysis; assay type: functional, organism-based

Chain of BDNF/NT-3 growth factors receptor (Rattus norvegicus) (Q63604 whole entry): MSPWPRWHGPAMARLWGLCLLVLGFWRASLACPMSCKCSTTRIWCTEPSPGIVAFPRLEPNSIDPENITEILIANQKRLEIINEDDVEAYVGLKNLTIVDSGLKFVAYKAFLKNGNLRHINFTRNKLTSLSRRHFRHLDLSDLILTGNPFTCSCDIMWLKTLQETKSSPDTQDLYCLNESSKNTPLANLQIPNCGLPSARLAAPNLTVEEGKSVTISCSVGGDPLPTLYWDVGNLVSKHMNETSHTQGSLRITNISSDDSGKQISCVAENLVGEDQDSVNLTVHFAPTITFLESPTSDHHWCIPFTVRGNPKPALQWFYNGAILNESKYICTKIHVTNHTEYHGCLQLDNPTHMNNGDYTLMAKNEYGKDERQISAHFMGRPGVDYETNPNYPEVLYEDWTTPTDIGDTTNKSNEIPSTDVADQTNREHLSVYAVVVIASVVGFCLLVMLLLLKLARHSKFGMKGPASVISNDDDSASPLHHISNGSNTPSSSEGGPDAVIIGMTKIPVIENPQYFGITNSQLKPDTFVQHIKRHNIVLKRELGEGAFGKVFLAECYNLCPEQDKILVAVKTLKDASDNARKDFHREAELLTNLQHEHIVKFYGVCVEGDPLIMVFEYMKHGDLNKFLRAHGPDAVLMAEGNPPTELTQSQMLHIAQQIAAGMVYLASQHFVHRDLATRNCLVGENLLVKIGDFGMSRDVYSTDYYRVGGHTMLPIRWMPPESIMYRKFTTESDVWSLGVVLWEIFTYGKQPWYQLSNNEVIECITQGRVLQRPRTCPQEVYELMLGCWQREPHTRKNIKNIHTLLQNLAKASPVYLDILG
T1 sequence (P08684 whole entry): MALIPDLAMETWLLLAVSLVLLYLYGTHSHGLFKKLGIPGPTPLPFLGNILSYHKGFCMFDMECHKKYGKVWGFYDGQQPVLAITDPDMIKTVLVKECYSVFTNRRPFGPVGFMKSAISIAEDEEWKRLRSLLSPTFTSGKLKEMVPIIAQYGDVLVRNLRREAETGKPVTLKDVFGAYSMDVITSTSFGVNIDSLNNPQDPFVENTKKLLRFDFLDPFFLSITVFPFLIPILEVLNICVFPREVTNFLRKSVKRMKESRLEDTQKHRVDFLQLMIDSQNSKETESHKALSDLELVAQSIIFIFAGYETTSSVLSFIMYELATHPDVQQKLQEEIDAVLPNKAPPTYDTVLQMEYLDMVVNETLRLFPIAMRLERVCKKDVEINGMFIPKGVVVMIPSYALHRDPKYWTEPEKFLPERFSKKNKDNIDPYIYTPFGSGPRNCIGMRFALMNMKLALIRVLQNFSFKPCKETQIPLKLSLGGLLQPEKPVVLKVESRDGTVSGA
T2 sequence (P33261 whole entry): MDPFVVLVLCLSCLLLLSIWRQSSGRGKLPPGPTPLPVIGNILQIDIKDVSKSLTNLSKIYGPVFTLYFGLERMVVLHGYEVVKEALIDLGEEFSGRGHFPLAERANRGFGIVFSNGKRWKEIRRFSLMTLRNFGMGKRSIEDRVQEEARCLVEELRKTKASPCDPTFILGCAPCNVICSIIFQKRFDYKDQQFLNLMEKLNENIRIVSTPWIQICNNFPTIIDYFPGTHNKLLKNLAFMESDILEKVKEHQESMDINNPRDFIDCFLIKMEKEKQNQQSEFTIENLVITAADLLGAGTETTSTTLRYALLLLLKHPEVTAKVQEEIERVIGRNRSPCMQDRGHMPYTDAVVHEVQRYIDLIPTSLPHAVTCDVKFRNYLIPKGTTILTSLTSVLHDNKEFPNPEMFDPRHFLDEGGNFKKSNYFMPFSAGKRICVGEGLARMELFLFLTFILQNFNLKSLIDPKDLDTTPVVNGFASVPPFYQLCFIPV
Chain of CYP2C9 (P11712 whole entry): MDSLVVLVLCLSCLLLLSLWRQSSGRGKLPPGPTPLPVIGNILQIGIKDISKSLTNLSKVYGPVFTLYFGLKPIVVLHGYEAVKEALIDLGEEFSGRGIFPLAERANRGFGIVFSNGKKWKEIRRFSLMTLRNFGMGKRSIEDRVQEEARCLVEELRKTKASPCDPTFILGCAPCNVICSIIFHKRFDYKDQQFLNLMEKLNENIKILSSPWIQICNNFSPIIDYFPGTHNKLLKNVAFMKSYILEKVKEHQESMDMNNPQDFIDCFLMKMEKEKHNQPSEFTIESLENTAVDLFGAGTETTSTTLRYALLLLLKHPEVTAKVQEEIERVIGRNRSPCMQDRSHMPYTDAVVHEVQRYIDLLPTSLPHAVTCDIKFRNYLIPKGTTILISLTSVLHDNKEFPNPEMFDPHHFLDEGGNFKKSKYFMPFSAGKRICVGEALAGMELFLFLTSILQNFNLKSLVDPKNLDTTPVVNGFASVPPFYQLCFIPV
Chain of CYP2D6 (P10635 whole entry): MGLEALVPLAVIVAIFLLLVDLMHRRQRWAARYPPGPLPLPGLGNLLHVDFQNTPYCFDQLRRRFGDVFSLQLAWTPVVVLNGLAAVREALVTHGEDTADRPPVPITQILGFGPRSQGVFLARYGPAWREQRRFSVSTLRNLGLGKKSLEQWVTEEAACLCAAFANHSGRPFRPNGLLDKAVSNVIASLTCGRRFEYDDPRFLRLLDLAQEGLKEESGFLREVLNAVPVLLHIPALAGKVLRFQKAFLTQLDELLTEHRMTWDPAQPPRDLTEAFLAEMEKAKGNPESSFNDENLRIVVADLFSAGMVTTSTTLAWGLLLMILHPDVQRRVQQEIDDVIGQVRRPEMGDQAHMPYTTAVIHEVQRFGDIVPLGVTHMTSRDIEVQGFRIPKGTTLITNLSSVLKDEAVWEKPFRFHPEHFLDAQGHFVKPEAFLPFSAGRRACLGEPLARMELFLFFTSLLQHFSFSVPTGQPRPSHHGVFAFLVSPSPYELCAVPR

SMILES | remaining at 5 µM [1] | Activity (Mus musculus [2]) | Activity (Mus musculus [3]) | remaining at 1 h, 1 µM [4] | remaining at 1 h, 1 µM [5] | inhibition at 30 µM (CYP3A4 [6]) | inhibition at 3 µM (CYP2C19 [7]) | Activity [8] | inhibition at 30 µM (CYP2C19 [9]) | Activity (Mus musculus [10]) | Stability (Liver microsomes) | Activity (Mus musculus [11]) | Activity (Mus musculus [12]) | inhibition at 3 µM (CYP3A4 [13]) | inhibition at 30 µM (CYP2D6) | Activity (HepG2 [14]) | Activity (HepG2 [15]) | inhibition at 30 µM (CYP2C9) | Activity (HepG2 [16]) | inhibition at 30 µM (CYP3A4 [17]) | other results
O=c1cc(-c2ccc(N3CCCC3)cc2)oc2c1ccc1cc[nH]c12 | 97% | inactive | inactive | 79.6% | 1.2% | 48.1% | 16.2% | Active | 90% | Active | Unstable | Active | Active | 3.4% | 81.6% | Non-toxic | Non-toxic | 52.9% | Non-toxic | 18.7% | Activity (Mus musculus [18]): Active; Fu (Plasma): 0.07%; Activity (Mus musculus [19]): Active; inhibition at 3 µM (CYP3A4 [20]): 3.9%; Activity [21]: Active; Activity (Mus musculus [22]): Active; Activity (Mus musculus [23]): Active
Cc1nc2ccc3c(=O)cc(-c4ccc(N5CCCC5)cc4)oc3c2[nH]1 | 86.3% | Active | 45% | 92.2% | 25.4% | 40.5% | 11.1% | Active | 57.7% | Active | Stable | Active | Active | 4.5% | 32% | Non-toxic | Non-toxic | 73.6% | Non-toxic | 43.3% | Activity (Mus musculus [18]): Active; Fu (Plasma): 0.03%; Activity (Mus musculus [19]): Active; inhibition at 3 µM (CYP3A4 [20]): 10.8%; Activity [21]: Active; Activity (Mus musculus [22]): Active; Activity (Mus musculus [23]): Active
